73 sequences from the array DNA melting data of Ke et al. (doi:10.1101/2024.01.08.574731) can be followed below.

A short description of data set [1]: folding enthalpy; higher = less favourable; fluorescence melt of hairpins on a sequencing array, two-state fit. Particulars: sodium 0.088 M. In a few lines: (§1)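 Melting temperature and folding enthalpy were obtained by bootstrapped two-state fitting. Fits used Cy3 fluorescence of library hairpins with annealed Cy3 and quencher oligos on a sequenced MiSeq flow cell, imaged in 50 mM Na-HEPES pH 8.0, 25 mM NaCl in 2.5 °C steps up to 60 °C and normalised to pre-quench Cy3 and control constructs. Four replicates were combined by inverse-variance weighting, and fitted temperatures were raised by 9.35 °C to match UV melts.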

A short description of data set [2]: melting temperature; fluorescence melt of hairpins on a sequencing array, two-state fit, raised by 9.35 °C to match UV melts. Particulars: sodium 0.088 M. In a few lines:
as §1

For GTCGAGGAAACTCGAC ((((((....)))))), in data set [1], the folding enthalpy was -45.2 kcal/mol. Also, the Tm in data set [2] is 63.3 °C.
Taken in the same sequence, the figures for GTCGAGGCGAAAGCCGAC (((..(((....)))))) were -9.98 kcal/mol and 51 °C.
Taken in the same sequence, the figures for GTCGAGGGAAACCTCGGC (.(((((....))))).) were -35.8 kcal/mol and 57.3 °C.
In the case of GTCGAGGGAAACCTTGAC (((.(((....))).))), the folding enthalpy in data set [1] is -38.5 kcal/mol. In addition, the Tm in data set [2] came out at 48.7 °C.
Regarding GTCGAGGGAAACTTCGAC (((((.(....).))))), the folding enthalpy in data set [1] is -42.6 kcal/mol. In addition, in data set [2], the Tm came to 49.6 °C.
Taken in the same sequence, the figures for GTCGAGGGAAACTTCGGC (.(((.(....).))).) were -24.6 kcal/mol and 36.4 °C.
Taken in the same sequence, the figures for GTCGAGTCGAAAGACGAC (((..(((....)))))) were -10.7 kcal/mol and 47 °C.
Taken in the same sequence, the figures for GTCGATCGAAAGATGAC (((.(((....)))))) were -26.9 kcal/mol and 43.7 °C.
As to GTCGATGGAAACATCAAC ((.((((....)))).)), in data set [1], the folding enthalpy was -17.6 kcal/mol. For the same sequence, the Tm in data set [2] worked out at 34.7 °C.
Taken in the same sequence, the figures for GTCGCAACGAAAGTTGAC (((..(((....)))))) were -12.1 kcal/mol and 29.4 °C.
Taken in the same sequence, the figures for GTCGCAGGAAACCGCGAC (((((.(....).))))) were -43.1 kcal/mol and 58.9 °C.
Taken in the same sequence, the figures for GTCGCAGGAAACTGTGGC (.(.(((....))).).) were -29.9 kcal/mol and 42.8 °C.
With GTCGCCGAAAGGCATGAC ((((((....)))..))), in data set [1], the folding enthalpy was -13.2 kcal/mol. In addition, the Tm in data set [2] stood at 40.7 °C.
Taken in the same sequence, the figures for GTCGCCGAAAGGCCCGAC ((((((....)))..))) were -11.6 kcal/mol and 37.4 °C.
Taken in the same sequence, the figures for GTCGCCGAAAGGCCGGAC ((((((....)))..))) were -13.1 kcal/mol and 41.6 °C.
Turning to GTCGCCGGAAACAGCGAC (((((.(....).))))), in data set [1], the folding enthalpy was -44.9 kcal/mol. Moreover, in data set [2], the Tm amounted to 54.9 °C.
Taken in the same sequence, the figures for GTCGCCGGAAACGGTGAC (((.(((....))).))) were -41.5 kcal/mol and 63.7 °C.
Taken in the same sequence, the figures for GTCGCGGCGAAAGCCGAC (((..(((....)))))) were -7.7 kcal/mol and 42.2 °C.
GTCGCTCGAAAGAGAGAC (((.(((....))).))): in data set [1], the folding enthalpy was -42.9 kcal/mol. Further, the Tm in data set [2] was 58.4 °C.
For GTCGCTGGAAACAGTGAC (((.(((....))).))), the folding enthalpy in data set [1] is -50.4 kcal/mol. Further, the Tm in data set [2] is 54.9 °C.
Taken in the same sequence, the figures for GTCGCTGGAAACGGCGAC (((((.(....).))))) were -43.8 kcal/mol and 65.7 °C.
Taken in the same sequence, the figures for GTCGGAGAAATCCGAC ((((((....)))))) were -35.7 kcal/mol and 61.7 °C.
GTCGGAGGAAACTCCAAC ((.((((....)))).)): in data set [1], the folding enthalpy is -22.7 kcal/mol. In data set [2], the Tm came out at 35.5 °C.
For the sequence GTCGGCCCGAAAGGGGAC (((..(((....)))))), in data set [1], the folding enthalpy is -12.6 kcal/mol. In addition, in data set [2], the Tm was 43.3 °C.
Taken in the same sequence, the figures for GTCGGCCGAAAGGCGAC (((.(((....)))))) were -21.9 kcal/mol and 67.2 °C.
Taken in the same sequence, the figures for GTCGGCGAAAGCCGCGAC ((((((....)))..))) were -11.6 kcal/mol and 57.7 °C.
Taken in the same sequence, the figures for GTCGGCGCGAAAGCGGAC (((..(((....)))))) were -13.8 kcal/mol and 45.6 °C.
On to GTCGGGAAACCGAC (((((....))))), for which the folding enthalpy in data set [1] is -24.2 kcal/mol. Besides, the Tm in data set [2] was determined as 66 °C.
Taken in the same sequence, the figures for GTCGGGGGAAACCCTGGC (.(.(((....))).).) were -21.8 kcal/mol and 43.9 °C.
Taken in the same sequence, the figures for GTCGGGGGAAACTCCGAC (((((.(....).))))) were -44.7 kcal/mol and 57.6 °C.
On to GTCGGTCGAAAGACGAC (((.(((....)))))), for which the folding enthalpy in data set [1] was -29.2 kcal/mol. The Tm in data set [2] is 55.1 °C.
Take GTCGGTGGAAACACCGGC (.(((((....))))).): the folding enthalpy in data set [1] was -23.8 kcal/mol. Moreover, in data set [2], the Tm came out at 63.2 °C.
Taken in the same sequence, the figures for GTCGGTGGAAACATCGGC (.((.((....)).)).) were -26.2 kcal/mol and 44.4 °C.
As for GTCGTAACGAAAGTTGAC (((..(((....)))))), the folding enthalpy in data set [1] was -22.4 kcal/mol. In addition, in data set [2], the Tm came out at 35.8 °C.
As for GTCGTACGAAAGTAAGAC (((.(((....))).))), the folding enthalpy in data set [1] is -33.2 kcal/mol. For the same sequence, in data set [2], the Tm was 52.1 °C.
Taken in the same sequence, the figures for GTCGTCCGAAAGGAAGAC (((.(((....))).))) were -33 kcal/mol and 55.9 °C.
Taken in the same sequence, the figures for GTCGTCGAAAGACCAGAC ((((((....)))..))) were -16.6 kcal/mol and 34.9 °C.
Taken in the same sequence, the figures for GTCGTCGAAAGACCGGAC ((((((....)))..))) were -16.9 kcal/mol and 37.4 °C.
As for GTCGTCGAAAGACGAGAC ((((((....)))..))), the folding enthalpy in data set [1] is -10.8 kcal/mol. For the same sequence, the Tm in data set [2] is 49.8 °C.
Regarding GTCGTCGCGAAAGCGGAC (((..(((....)))))), the folding enthalpy in data set [1] is -10.6 kcal/mol. In data set [2], the Tm is 46.5 °C.
Turning to GTCGTCGGAAACGACAAC ((.((((....)))).)), the folding enthalpy in data set [1] is -13 kcal/mol. Besides, in data set [2], the Tm turned out to be 47.4 °C.
Taken in the same sequence, the figures for GTCGTCGGAAACGATGGC (.(.(((....))).).) were -25.4 kcal/mol and 46.2 °C.
Consider GTCGTGACGAAAGTCGAC (((..(((....)))))), for which, in data set [1], the folding enthalpy is -16.6 kcal/mol. Also, the Tm in data set [2] came to 46.3 °C.
With GTCGTGGCGAAAGCCGAC (((..(((....)))))), the folding enthalpy in data set [1] was -17.2 kcal/mol. For the same sequence, the Tm in data set [2] worked out at 54.6 °C.
Taken in the same sequence, the figures for GTCGTGGGAAACTGCGAC ((((..(....)..)))) were -18.5 kcal/mol and 46.9 °C.
Taken in the same sequence, the figures for GTCGTTCGAAAGAATGAC (((.(((....))).))) were -42.1 kcal/mol and 54.9 °C.
Taken in the same sequence, the figures for GTCGTTGGAAACAATGAC (((.(((....))).))) were -32.5 kcal/mol and 48.3 °C.
In the case of GTCGTTGGAAACAGCGAC ((((.((....)).)))), the folding enthalpy in data set [1] is -37.5 kcal/mol. Further, the Tm in data set [2] was found to be 52.4 °C.
Taken in the same sequence, the figures for GTCGTTGGAAACGATGAC (((.(.(....).).))) were -13.5 kcal/mol and 49 °C.
Taken in the same sequence, the figures for GTCGTTTCGAAAGAAGAC (((..(((....)))))) were -14 kcal/mol and 28.9 °C.
Taken in the same sequence, the figures for GTCTAAGCGAAAGCTGAC (((..(((....)))))) were -17.2 kcal/mol and 43.1 °C.
As for GTCTAAGGAAACTTAGAC (((((((....))))))), in data set [1], the folding enthalpy is -41.9 kcal/mol. Also, in data set [2], the Tm was found to be 51.5 °C.
Taken in the same sequence, the figures for GTCTACGAAAGTAACGAC ((((((....)))..))) were -16.4 kcal/mol and 31.3 °C.
Taken in the same sequence, the figures for GTCTACGAAAGTACAGAC ((((((....)))..))) were -18.1 kcal/mol and 33.4 °C.
As to GTCTACGAAAGTACGGAC ((((((....)))..))), the folding enthalpy in data set [1] is -12.1 kcal/mol. Also, in data set [2], the Tm stood at 34.1 °C.
Taken in the same sequence, the figures for GTCTACGGAAACGCAGAC ((((.((....)).)))) were -35 kcal/mol and 45.1 °C.
On to GTCTACGGAAACGTAAAC ((.((((....)))).)), for which, in data set [1], the folding enthalpy was -14.4 kcal/mol. The Tm in data set [2] came out at 27.7 °C.
Consider GTCTAGAAATAGAC (((((....))))), for which, in data set [1], the folding enthalpy is -14.9 kcal/mol. In addition, in data set [2], the Tm stood at 40.5 °C.
For GTCTAGACGAAAGTCGAC (((..(((....)))))), the folding enthalpy in data set [1] was -13.1 kcal/mol. The Tm in data set [2] stood at 39.6 °C.
Taken in the same sequence, the figures for GTCTAGGCGAAAGCCGAC (((..(((....)))))) were -10.8 kcal/mol and 44.5 °C.
Taken in the same sequence, the figures for GTCTATGCGAAAGCAGAC (((..(((....)))))) were -16.9 kcal/mol and 42.1 °C.
As to GTCTATTCGAAAGAAGAC (((..(((....)))))), in data set [1], the folding enthalpy was -8.48 kcal/mol. Besides, the Tm in data set [2] was 23.8 °C.
Taken in the same sequence, the figures for GTCTCACCGAAAGGTGAC (((..(((....)))))) were -7.93 kcal/mol and 36.1 °C.
Taken in the same sequence, the figures for GTCTCACGAAAGTGCGAC (((.(((....))).))) were -38.7 kcal/mol and 50.3 °C.
Taken in the same sequence, the figures for GTCTCACGAAAGTGGGAC (((.(((....))).))) were -41.5 kcal/mol and 60.3 °C.
With GTCTCAGCGAAAGCTGAC (((..(((....)))))), the folding enthalpy in data set [1] is -8.27 kcal/mol. In addition, in data set [2], the Tm was 36.2 °C.
Taken in the same sequence, the figures for GTCTCCGAAAGGACTGAC ((((((....)))..))) were -14.6 kcal/mol and 34.4 °C.
Taken in the same sequence, the figures for GTCTCCGAAAGGAGCGAC ((((((....)))..))) were -16.1 kcal/mol and 53.9 °C.
GTCTCCGAAAGGAGGAC ((((((....))).))): in data set [1], the folding enthalpy was -16.4 kcal/mol. The Tm in data set [2] came to 50.8 °C.
Taken in the same sequence, the figures for GTCTCCGGAAACGGAGGC (.(((((....))))).) were -25.2 kcal/mol and 61.7 °C.
Taken in the same sequence, the figures for GTCTCGCGAAAGCGTGAC (((.(((....))).))) were -28.6 kcal/mol and 60.7 °C.
Turning to GTCTCTACGAAAGTAGAC (((..(((....)))))), the folding enthalpy in data set [1] is -11.2 kcal/mol. Also, the Tm in data set [2] was 33.2 °C.
Taken in the same sequence, the figures for GTCTCTGAAAAGAGAC ((((((....)))))) were -33.4 kcal/mol and 58.1 °C.
